Test results as given in ChEMBL document CHEMBL4152245, “Design, synthesis and biological evaluation of benzo[cd]indol-2(1H)-ones derivatives as BRD4 inhibitors” (Eur J Med Chem, 2018).
Active and inactive are the calls of the source. The calls are words filed in the database; no cut-off is given here.

Columns and labels:
[1] = biological target: T1, Bromodomain-containing protein 4 (Homo sapiens, UniProt O60885); experiment: (§1) Inhibition of His-tagged BRD4 bromodomain-1 (unknown origin) expressed in Escherichia coli BL21(DE3) at 20 uM using SGRGK(Ac)-GG-K(Ac)-GLG-K(Ac)-GGA-K(Ac)-RHRKVGG-K-Biotin as substrate preincubated for 15 mins followed by substrate addition measured after 10 mins by Alphascreen assay relative to control
Outline: (§2)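 His-tagged BRD4_BD1 purified by Ni-NTA, anion exchange and gel filtration, tag retained. Assay buffer: 20 mM HEPES pH 7.4, 0.1% BSA, 0.01% Triton X-100, 1 mM DTT. Protein preincubated with compound 15 min at room temperature, biotinylated tetra-acetyl peptide added for 10 min, then streptavidin donor and nickel chelate acceptor beads for 60 min. Compounds screened at 20 and 5 µM; IC50 from three independent experiments.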

[2] = biological target: T1, Bromodomain-containing protein 4; experiment: as §1, with “5” for “20”; outline: as §2
[3] = biological target: T1, Bromodomain-containing protein 4; experiment: as §1, with “100” for “20”
[4] = biological target: T1, Bromodomain-containing protein 4; experiment: Inhibition of His-tagged BRD4 bromodomain-1 (unknown origin) expressed in Escherichia coli BL21(DE3) using SGRGK(Ac)-GG-K(Ac)-GLG-K(Ac)-GGA-K(Ac)-RHRKVGG-K-Biotin as substrate preincubated for 15 mins followed by substrate addition measured after 10 mins by Alphascreen assay; outline: as §2

Compound | inhibition [1] | inhibition [2] | inhibition [3] [%] | IC50 [4] [µM]
CCCN1C(=O)c2cccc3c(S(=O)(=O)N4CCCC4)ccc1c23 | 15% | inactive | > 90 | 11
CCN1C(=O)c2cccc3c(S(=O)(=O)N4CCC(CNC(=O)OC(C)(C)C)CC4)ccc1c23 | 18% | inactive |  | 
CCN1C(=O)c2cccc3c(S(=O)(=O)N[C@@H](Cc4ccccc4)C(=O)OC)ccc1c23 | 71% | 37% |  | 
CCN1C(=O)c2cccc3c(S(=O)(=O)N4CCCCC4)ccc1c23 | 99% | 58% | > 90 | 47.3
CCN1C(=O)c2cccc3c(S(=O)(=O)NCCC(=O)OC)ccc1c23 | 66% | 29% |  | 
CCN1C(=O)c2cccc3c(S(=O)(=O)N4CC[C@H](NC(=O)OC(C)(C)C)C4)ccc1c23 | 88% | 37% | > 90 | 50.7
CN1C(=O)c2cccc3c(S(=O)(=O)N4CCCC4)ccc1c23 | 25% | 5% |  | 
CCN1C(=O)c2cccc3c(S(=O)(=O)N[C@H](C(=O)O)C(C)C)ccc1c23 | inactive | inactive |  | 
O=C(O)CN1C(=O)c2cccc3c(S(=O)(=O)N4CCCC4)ccc1c23 | 4% | inactive | > 90 | 23.1
CCN1C(=O)c2cccc3c(S(=O)(=O)N[C@@H](Cc4ccccc4)C(=O)O)ccc1c23 | inactive | 4% |  | 
CCN1C(=O)c2cccc3c(S(=O)(=O)N4CCC[C@@H](NC(=O)OC(C)(C)C)C4)ccc1c23 | 20% | 9% |  | 
CCOC(=O)CNS(=O)(=O)c1ccc2c3c(cccc13)C(=O)N2CC | 12% | inactive |  | 
CCN1C(=O)c2cccc3c(S(=O)(=O)Nc4ccccc4OC)ccc1c23 | 82% | 33% |  | 
O=C1c2cccc3c(S(=O)(=O)N4CCCC4)ccc(c23)N1CCO | 8% | inactive | > 90 | 69.2
CCN1C(=O)c2cccc3c(S(=O)(=O)N4CCC(NC(=O)OC(C)(C)C)CC4)ccc1c23 | 45% | 18% |  | 
CC(=O)N1C(=O)c2cccc3c(S(=O)(=O)N4CCCC4)ccc1c23 | 9% | 7% | > 90 | 12.7
CCN1C(=O)c2cccc3c(S(=O)(=O)N4CCOCC4)ccc1c23 | 97% | 55% |  | 
CCN1C(=O)c2cccc3c(S(=O)(=O)NCC(=O)O)ccc1c23 | 53% | inactive |  | 
CCN1C(=O)c2cccc3c(S(=O)(=O)N(CC)CC)ccc1c23 | 82% | 29% | > 90 | 42.2
CCN1C(=O)c2cccc3c(S(=O)(=O)NCCC(=O)O)ccc1c23 | 60% | 41% |  | 
CCN1C(=O)c2cccc3c(S(=O)(=O)NCCCO)ccc1c23 | inactive | inactive |  | 
CN(C)C(=O)CN1C(=O)c2cccc3c(S(=O)(=O)N4CCCC4)ccc1c23 | inactive | inactive | > 90 | 18.7
CCN1C(=O)c2cccc3c(S(=O)(=O)N4CCC(CN)CC4)ccc1c23 | 74% | 23% |  | 
CCN1C(=O)c2cccc3c(S(=O)(=O)N4CC[C@@H](NC(=O)OC(C)(C)C)C4)ccc1c23 | 95% | 57% | > 90 | 13.3
CCN1C(=O)c2cccc3c(S(=O)(=O)N[C@H](C(=O)OC)C(C)C)ccc1c23 | 89% | 21% |  | 
O=C(c1ccccc1)c1ccc(NS(=O)(=O)c2cccc(Br)c2)cc1 |  |  | > 90 | 

Further lines, results first:

inhibition [1] | inhibition [2] | inhibition [3] [%] | IC50 [4] [µM] | Compound
16% | inactive |  |  | CCN1C(=O)c2cccc3c(S(=O)(=O)N4CCC(N)CC4)ccc1c23
89% | 42% |  |  | CCN1C(=O)c2cccc3c(S(=O)(=O)N4CCC[C@@H]4C(=O)Nc4ccc(Cl)cc4)ccc1c23
22.4% | 11% |  |  | CCN1C(=O)c2cccc3c(S(=O)(=O)N4CCC[C@H]4CO)ccc1c23
63% | 18% |  |  | CCN1C(=O)c2cccc3c(S(=O)(=O)N4CCC[C@@H]4C(=O)Nc4ccc(O)cc4)ccc1c23
inactive | inactive |  |  | CCN1C(=O)c2cccc3c(S(=O)(=O)N4CCC[C@@H]4C(=O)Nc4ccccc4O)ccc1c23
8% | 17% | > 90 | 13.3 | CCN1C(=O)c2cccc3c(S(=O)(=O)N4CC[C@@H](OC)C4)ccc1c23
4% | 9% |  |  | CCN1C(=O)c2cccc3c(S(=O)(=O)N4CCC[C@@H]4CO)ccc1c23
inactive | inactive |  |  | CCN1C(=O)c2cccc3c(S(=O)(=O)N4CC[C@H](N)C4)ccc1c23
inactive | 3% |  |  | CCN1C(=O)c2cccc3c(S(=O)(=O)N4CC[C@@H](N)C4)ccc1c23
14% | inactive |  |  | CCN1C(=O)c2cccc3c(S(=O)(=O)N4CCC[C@H](O)C4)ccc1c23
67% | 21% | > 90 | 27.5 | CCN1C(=O)c2cccc3c(S(=O)(=O)N4CC[C@@H](O)C4)ccc1c23
inactive | inactive |  |  | CCN1C(=O)c2cccc3c(S(=O)(=O)N4CCC[C@H](N)C4)ccc1c23
80% | 28% |  |  | CCN1C(=O)c2cccc3c(S(=O)(=O)N4CC[C@H](OC)C4)ccc1c23
20% | 7% |  |  | CCN1C(=O)c2cccc3c(S(=O)(=O)N4CCC[C@H](NC(=O)OC(C)(C)C)C4)ccc1c23
27% | 9% | > 90 | 32.2 | CCN1C(=O)c2cccc3c(S(=O)(=O)N4CCC[C@@H](O)C4)ccc1c23
50% | 7% |  |  | CCN1C(=O)c2cccc3c(S(=O)(=O)N4CCC[C@@H]4C(=O)NO)ccc1c23
51% | 8% |  |  | CCN1C(=O)c2cccc3c(S(=O)(=O)N4CCC[C@@H]4C(=O)Nc4ccc(C)cc4)ccc1c23
39% | inactive |  |  | CCN1C(=O)c2cccc3c(S(=O)(=O)N4CCC[C@@H]4C(=O)Nc4ccccc4C)ccc1c23
88% | 35% |  |  | CCN1C(=O)c2cccc3c(S(=O)(=O)N4CC[C@H](O)C4)ccc1c23
61% | 27% |  |  | CCN1C(=O)c2cccc3c(S(=O)(=O)N4CCC[C@@H]4C(=O)OC)ccc1c23
inactive | inactive |  |  | CCN1C(=O)c2cccc3c(S(=O)(=O)N4CCC[C@@H](N)C4)ccc1c23
